Measurements as given in ChEMBL document CHEMBL3351600, “Sulfur, selenium and tellurium pseudopeptides: synthesis and biological evaluation” (Bioorg Med Chem, 2014).

Experiments:
[1] = tested on: ACHN; assay: Growth inhibition of human ACHN cells after 48 hrs; type: functional
Method in brief: (§1)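 NCI-60 human tumour cell line panel screen run at the US National Cancer Institute under its standard cytotoxicity protocol. It covers leukaemia, NSCLC, colon, CNS, melanoma, ovarian, renal, prostate and breast lines. An initial single-dose test was followed by five-dose testing with 48 h compound exposure.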

[2] = tested on: CAKI-1; assay: Growth inhibition of human CAKI-1 cells after 48 hrs; type: functional; conditions: CAKI-1, 48 h; method in brief: as §1
[3] = Growth inhibition of human RXF393 cells after 48 hrs; type: functional; conditions: RXF 393, 48 h; method in brief: as §1
[4] = tested on: SN12C; assay: Growth inhibition of human SN12C cells after 48 hrs; type: functional
Method in brief: (§2)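 Run by the NCI 58-cell-line screen under its standard cytotoxicity protocol. Compounds were first tested at a single dose, then at five doses. Cells were exposed to compound for 48 h.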

[5] = Growth inhibition of human UO31 cells after 48 hrs; type: functional; conditions: UO-31, 48 h; method in brief: as §2
[6] = Growth inhibition of human PC3 cells after 48 hrs; type: functional; conditions: PC-3, 48 h; method in brief: as §1
[7] = tested on: MCF7; assay: Growth inhibition of human MCF7 cells after 48 hrs; type: functional; conditions: MCF7, 48 h; method in brief: as §1
[8] = tested on: MDA-MB-231; assay: Growth inhibition of human MDA-MB-231 cells after 48 hrs; type: functional; conditions: MDA-MB-231, 48 h; method in brief: as §1
[9] = Growth inhibition of human BT549 cells after 48 hrs; type: functional; conditions: BT-549, 48 h; method in brief: as §1
[10] = tested on: MDA-MB-468; assay: Growth inhibition of human MDA-MB-468 cells after 48 hrs; type: functional; conditions: MDA-MB-468, 48 h; method in brief: as §1
[11] = Cytotoxicity against human fibroblasts assessed as cell viability after 24 hrs incubation by MTT assay; type: cell-based; conditions: Fibroblast
Method in brief: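 Cell lines came from DSMZ; primary human fibroblasts served as non-cancer controls. Cells were grown in medium with 10% FCS, seeded at 50,000 cells/ml, and grown 2 days at 37 °C, 10% CO2. Serial dilutions were then added for 24 h. MTT (final 0.5 mg/ml) was added for 2 h. Formazan was pelleted, PBS-washed, dissolved in isopropanol/0.4% HCl and read at 590 nm. Two parallel experiments were run. IC50 was taken as the concentration giving 50% of untreated-control absorbance.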

[12] = tested on: Mycolicibacterium phlei; assay: Antimicrobial activity against Mycobacterium phlei assessed as inhibition at 20 ug/6 mm disk after 1 to 2 days by agar diffusion assay; type: functional
Method in brief: (§3)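 Standard agar diffusion: 6-mm paper disks loaded with 20 µg of compound were placed on inoculated plates. Inhibition-zone diameter (mm) was read after 1 and 2 days of growth.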

[13] = tested on: Micrococcus luteus; assay: Antimicrobial activity against Micrococcus luteus assessed as inhibition at 20 ug/6 mm disk after 1 to 2 days by agar diffusion assay; type: functional; method in brief: as §3
[14] = tested on: Staphylococcus aureus; assay: Antimicrobial activity against Staphylococcus aureus assessed as inhibition at 20 ug/6 mm disk after 1 to 2 days by agar diffusion assay; type: functional; method in brief: as §3
[15] = tested on: Pseudomonas aeruginosa; assay: Antimicrobial activity against Pseudomonas aeruginosa assessed as inhibition at 20 ug/6 mm disk after 1 to 2 days by agar diffusion assay; type: functional; method in brief: as §3
[16] = tested on: Escherichia coli; assay: Antimicrobial activity against Escherichia coli tolC assessed as inhibition at 20 ug/6 mm disk after 1 to 2 days by agar diffusion assay; type: functional; method in brief: as §3
[17] = tested on: NCI-H23; assay: Growth inhibition of human NCI-H23 cells after 48 hrs; type: functional; conditions: NCI-H23, 48 h; method in brief: as §1
[18] = tested on: NCI-H460; assay: Growth inhibition of human NCI-H460 cells after 48 hrs; type: functional; conditions: NCI-H460, 48 h; method in brief: as §1
[19] = tested on: NCI-H522; assay: Growth inhibition of human NCI-H522 cells after 48 hrs; type: functional; conditions: NCI-H522, 48 h; method in brief: as §1
[20] = Growth inhibition of human HCT116 cells after 48 hrs; type: functional; conditions: HCT-116, 48 h; method in brief: as §1
[21] = tested on: HT-29; assay: Growth inhibition of human HT-29 cells after 48 hrs; type: functional; conditions: HT-29, 48 h; method in brief: as §1
[22] = tested on: SF-268; assay: Growth inhibition of human SF268 cells after 48 hrs; type: functional; conditions: SF-268, 48 h; method in brief: as §1
[23] = Growth inhibition of human SF539 cells after 48 hrs; type: functional; conditions: SF-539, 48 h; method in brief: as §1
[24] = tested on: SNB-19; assay: Growth inhibition of human SNB19 cells after 48 hrs; type: functional; conditions: SNB-19, 48 h; method in brief: as §2
[25] = tested on: M14; assay: Growth inhibition of human M14 cells after 48 hrs; type: functional; conditions: M14, 48 h; method in brief: as §1
[26] = tested on: SK-MEL-2; assay: Growth inhibition of human SK-MEL-2 cells after 48 hrs; type: functional; conditions: SK-MEL-2, 48 h; method in brief: as §1
[27] = Growth inhibition of human UACC62 cells after 48 hrs; type: functional; conditions: UACC-62, 48 h; method in brief: as §2
[28] = Growth inhibition of human OVCAR4 cells after 48 hrs; type: functional; conditions: OVCAR-4, 48 h; method in brief: as §1
[29] = Growth inhibition of human OVCAR8 cells after 48 hrs; type: functional; conditions: OVCAR-8, 48 h; method in brief: as §1
[30] = Growth inhibition of human NCI-ADR-RES cells after 48 hrs; type: functional; method in brief: as §1
[31] = tested on: SK-OV-3; assay: Growth inhibition of human SKOV3 cells after 48 hrs; type: functional; conditions: SK-OV-3, 48 h; method in brief: as §2
[32] = read-out: pLC50 (the source's name) (converted)

With `COc1ccc(N(CC(=O)NCCC[Te]c2ccccc2)C(=O)c2ccccc2)cc1` the GI50 [1] was 3.16 µM, the LC50 [1] was 39.8 µM and the TGI ([1]; read-out: pTGI (converted)) was 9.55 µM. For the same compound, the GI50 [2] was 2.95 µM, the LC50 [2] was greater than 100 µM and the TGI ([2]; read-out: pTGI (converted)) was 14.8 µM. The GI50 [3] was 12 µM, the LC50 [3] was 75.9 µM and the TGI ([3]; read-out: pTGI (converted)) was 30.2 µM. It also gave a GI50 [4] of 2.69 µM, an LC50 [4] greater than 100 µM and a TGI ([4]; read-out: pTGI (converted)) of 8.51 µM. For the same compound, the GI50 [5] was 2.75 µM, the LC50 [5] was 95.5 µM and the TGI ([5]; read-out: pTGI (converted)) was 11 µM. It also gave a GI50 [6] of 2.69 µM, an LC50 [6] greater than 100 µM and a TGI ([6]; read-out: pTGI (converted)) of 12.6 µM. It also gave a GI50 [7] of 3.16 µM, an LC50 (concentration killing 50% of cells) [7] of 75.9 µM and a TGI ([7]; read-out: pTGI (converted)) of 10.7 µM. It also gave a GI50 [8] of 2.63 µM, an LC50 [8] greater than 100 µM and a TGI ([8]; read-out: pTGI (converted)) of 4.79 µM. For the same compound, the GI50 [9] was 2.4 µM, the LC50 (concentration killing 50% of cells) [9] was greater than 100 µM and the TGI ([9]; read-out: pTGI (converted)) was 8.71 µM. For the same compound, the GI50 [10] was 4.27 µM, the LC50 [10] was 56.2 µM and the TGI ([10]; read-out: pTGI (converted)) was 17.8 µM. The IC50 [11] was 7.5 µM, the “diameter of the inhibition zone (DIZ)” value [12] was 17 mm and the “diameter of the inhibition zone (DIZ)” value [13] was 13 mm. The “diameter of the inhibition zone (DIZ)” value [14] was 12 mm, the “diameter of the inhibition zone (DIZ)” value [15] was 9 mm and the “diameter of the inhibition zone (DIZ)” value [16] was 11 mm. It also gave a GI50 [17] of 3.16 µM, a CC50 [17, 32] greater than 100 µM and a TGI ([17]; read-out: pTGI (converted)) of 9.33 µM. It also gave a GI50 [18] of 0.537 µM, a CC50 [18, 32] of 8.71 µM and a TGI ([18]; read-out: pTGI (converted)) of 2.4 µM. The GI50 [19] was 3.09 µM, the CC50 [19, 32] was 53.7 µM and the TGI ([19]; read-out: pTGI (converted)) was 8.71 µM. The GI50 [20] was 2.57 µM, the CC50 [20, 32] was 44.7 µM and the TGI ([20]; read-out: pTGI (converted)) was 10.2 µM. For the same compound, the GI50 [21] was 3.8 µM, the CC50 [21, 32] was greater than 100 µM and the TGI ([21]; read-out: pTGI (converted)) was greater than 100 µM. For the same compound, the GI50 [22] was 3.16 µM, the CC50 [22, 32] was 66.1 µM and the TGI ([22]; read-out: pTGI (converted)) was 10.7 µM. The GI50 [23] was 2.29 µM, the CC50 [23, 32] was 28.8 µM and the TGI ([23]; read-out: pTGI (converted)) was 6.03 µM. The GI50 [24] was 4.07 µM, the CC50 [24, 32] was greater than 100 µM and the TGI ([24]; read-out: pTGI (converted)) was 58.9 µM. For the same compound, the GI50 [25] was 4.17 µM, the CC50 [25, 32] was 63.1 µM and the TGI ([25]; read-out: pTGI (converted)) was 15.5 µM. It also gave a GI50 [26] of 4.17 µM, a CC50 [26, 32] greater than 100 µM and a TGI ([26]; read-out: pTGI (converted)) of 15.1 µM. The GI50 [27] was 2.51 µM, the CC50 [27, 32] was 43.7 µM and the TGI ([27]; read-out: pTGI (converted)) was 7.59 µM. For the same compound, the GI50 [28] was 12 µM, the LC50 [28] was 53.7 µM and the TGI ([28]; read-out: pTGI (converted)) was 25.1 µM. It also gave a GI50 [29] of 3.02 µM, an LC50 [29] greater than 100 µM and a TGI ([29]; read-out: pTGI (converted)) of 8.13 µM. For the same compound, the GI50 [30] was 3.24 µM, the LC50 [30] was greater than 100 µM and the TGI ([30]; read-out: pTGI (converted)) was 10.7 µM. The GI50 [31] was 2.57 µM, the CC50 [31, 32] was 35.5 µM and the TGI ([31]; read-out: pTGI (converted)) was 6.03 µM.
